According to ChEMBL document CHEMBL3608250, “Fragment-Based Discovery of Potent and Selective DDR1/2 Inhibitors” (ACS Med Chem Lett, 2015):
Where a chain is given by its changes, count along the chain named. One block for each compound: values may come before it. The source made the active and inactive calls. The rule behind the calls is not given here.

What was measured:
[1] = target: Proto-oncogene tyrosine-protein kinase Src (Homo sapiens) (UniProt P12931); assay: Inhibition of c-Src (unknown origin) using biotinylated HER2 peptide as substrate at 10 uM by time resolved fluorescence method
Sequence of Proto-oncogene tyrosine-protein kinase Src (Homo sapiens) (P12931 2-536 limits assumed): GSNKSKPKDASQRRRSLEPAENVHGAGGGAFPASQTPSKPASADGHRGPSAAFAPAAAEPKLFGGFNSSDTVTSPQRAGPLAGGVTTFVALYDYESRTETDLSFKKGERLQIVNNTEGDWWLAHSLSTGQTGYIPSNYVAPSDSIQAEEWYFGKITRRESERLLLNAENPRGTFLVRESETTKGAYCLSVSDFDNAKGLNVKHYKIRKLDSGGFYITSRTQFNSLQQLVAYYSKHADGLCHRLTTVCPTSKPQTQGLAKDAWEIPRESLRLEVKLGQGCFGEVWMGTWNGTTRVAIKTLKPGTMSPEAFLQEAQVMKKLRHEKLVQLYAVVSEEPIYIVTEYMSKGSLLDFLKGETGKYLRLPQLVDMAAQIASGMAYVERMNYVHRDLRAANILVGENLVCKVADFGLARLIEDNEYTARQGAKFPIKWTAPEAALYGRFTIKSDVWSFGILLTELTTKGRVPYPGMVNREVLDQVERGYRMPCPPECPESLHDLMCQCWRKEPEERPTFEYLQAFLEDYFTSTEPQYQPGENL

[2] = target: T1, Mast/stem cell growth factor receptor Kit (Homo sapiens, UniProt P10721); assay: Inhibition of c-Kit (unknown origin) using biotinylated HER2 peptide as substrate by time resolved fluorescence method
T1 sequence (P10721 whole entry, the tested form may be a part): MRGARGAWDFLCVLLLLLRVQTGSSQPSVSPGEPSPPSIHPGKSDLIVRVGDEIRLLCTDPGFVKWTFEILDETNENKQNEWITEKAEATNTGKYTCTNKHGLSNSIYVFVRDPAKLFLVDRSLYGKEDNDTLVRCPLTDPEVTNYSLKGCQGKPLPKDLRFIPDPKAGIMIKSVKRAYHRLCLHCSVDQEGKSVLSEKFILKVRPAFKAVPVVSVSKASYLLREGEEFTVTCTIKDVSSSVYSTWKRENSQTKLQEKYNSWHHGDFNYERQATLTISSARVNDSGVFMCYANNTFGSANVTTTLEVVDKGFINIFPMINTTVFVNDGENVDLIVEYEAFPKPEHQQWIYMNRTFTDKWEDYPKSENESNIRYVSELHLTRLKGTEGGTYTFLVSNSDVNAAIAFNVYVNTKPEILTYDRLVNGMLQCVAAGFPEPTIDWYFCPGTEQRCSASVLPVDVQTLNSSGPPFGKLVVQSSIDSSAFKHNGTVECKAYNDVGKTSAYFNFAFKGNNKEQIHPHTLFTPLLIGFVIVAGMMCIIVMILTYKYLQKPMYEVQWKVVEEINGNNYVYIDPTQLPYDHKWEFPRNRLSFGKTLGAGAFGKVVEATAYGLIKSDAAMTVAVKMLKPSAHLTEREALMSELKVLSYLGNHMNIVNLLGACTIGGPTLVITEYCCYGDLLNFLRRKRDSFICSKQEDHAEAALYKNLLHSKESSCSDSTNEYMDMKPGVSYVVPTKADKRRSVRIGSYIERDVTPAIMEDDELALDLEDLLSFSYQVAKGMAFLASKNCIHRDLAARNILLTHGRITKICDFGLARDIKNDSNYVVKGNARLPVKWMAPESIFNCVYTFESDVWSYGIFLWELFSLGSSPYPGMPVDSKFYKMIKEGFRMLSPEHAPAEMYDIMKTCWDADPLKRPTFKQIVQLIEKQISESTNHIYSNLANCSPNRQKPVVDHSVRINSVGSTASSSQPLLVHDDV

[3] = target: T2, Epithelial discoidin domain-containing receptor 1 (Homo sapiens, UniProt Q08345); assay: Inhibition of DDR1 (unknown origin) at 0.0015 uM after 1 hr by time resolved fluorescence method
T2 sequence (Q08345 whole entry, the tested form may be a part): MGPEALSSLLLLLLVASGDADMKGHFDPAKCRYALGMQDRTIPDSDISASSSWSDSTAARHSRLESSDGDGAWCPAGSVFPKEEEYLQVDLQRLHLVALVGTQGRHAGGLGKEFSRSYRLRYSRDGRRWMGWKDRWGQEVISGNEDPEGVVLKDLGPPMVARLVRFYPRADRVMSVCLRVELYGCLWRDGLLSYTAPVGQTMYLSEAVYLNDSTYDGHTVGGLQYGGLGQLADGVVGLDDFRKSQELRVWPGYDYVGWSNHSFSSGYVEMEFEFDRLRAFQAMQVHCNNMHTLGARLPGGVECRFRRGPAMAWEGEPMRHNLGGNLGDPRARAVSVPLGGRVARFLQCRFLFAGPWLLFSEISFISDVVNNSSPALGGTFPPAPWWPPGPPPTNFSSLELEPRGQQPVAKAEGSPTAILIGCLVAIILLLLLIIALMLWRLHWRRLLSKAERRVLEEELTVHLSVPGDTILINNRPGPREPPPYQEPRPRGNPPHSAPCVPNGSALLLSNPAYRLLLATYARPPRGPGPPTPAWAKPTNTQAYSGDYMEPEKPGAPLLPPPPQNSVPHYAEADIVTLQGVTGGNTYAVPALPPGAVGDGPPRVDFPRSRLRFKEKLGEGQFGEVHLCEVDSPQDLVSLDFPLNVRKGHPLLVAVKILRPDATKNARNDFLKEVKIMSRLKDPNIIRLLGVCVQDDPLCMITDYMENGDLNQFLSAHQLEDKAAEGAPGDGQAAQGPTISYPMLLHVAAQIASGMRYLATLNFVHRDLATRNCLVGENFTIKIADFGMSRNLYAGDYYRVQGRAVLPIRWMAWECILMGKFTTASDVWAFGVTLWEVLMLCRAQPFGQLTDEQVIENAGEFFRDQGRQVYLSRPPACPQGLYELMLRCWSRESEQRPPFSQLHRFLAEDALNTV

[4] = target: T3, Discoidin domain-containing receptor 2 (Homo sapiens, UniProt Q16832); assay: Inhibition of DDR2 (unknown origin) after 1 hr by time resolved fluorescence method
T3 sequence (Q16832 whole entry): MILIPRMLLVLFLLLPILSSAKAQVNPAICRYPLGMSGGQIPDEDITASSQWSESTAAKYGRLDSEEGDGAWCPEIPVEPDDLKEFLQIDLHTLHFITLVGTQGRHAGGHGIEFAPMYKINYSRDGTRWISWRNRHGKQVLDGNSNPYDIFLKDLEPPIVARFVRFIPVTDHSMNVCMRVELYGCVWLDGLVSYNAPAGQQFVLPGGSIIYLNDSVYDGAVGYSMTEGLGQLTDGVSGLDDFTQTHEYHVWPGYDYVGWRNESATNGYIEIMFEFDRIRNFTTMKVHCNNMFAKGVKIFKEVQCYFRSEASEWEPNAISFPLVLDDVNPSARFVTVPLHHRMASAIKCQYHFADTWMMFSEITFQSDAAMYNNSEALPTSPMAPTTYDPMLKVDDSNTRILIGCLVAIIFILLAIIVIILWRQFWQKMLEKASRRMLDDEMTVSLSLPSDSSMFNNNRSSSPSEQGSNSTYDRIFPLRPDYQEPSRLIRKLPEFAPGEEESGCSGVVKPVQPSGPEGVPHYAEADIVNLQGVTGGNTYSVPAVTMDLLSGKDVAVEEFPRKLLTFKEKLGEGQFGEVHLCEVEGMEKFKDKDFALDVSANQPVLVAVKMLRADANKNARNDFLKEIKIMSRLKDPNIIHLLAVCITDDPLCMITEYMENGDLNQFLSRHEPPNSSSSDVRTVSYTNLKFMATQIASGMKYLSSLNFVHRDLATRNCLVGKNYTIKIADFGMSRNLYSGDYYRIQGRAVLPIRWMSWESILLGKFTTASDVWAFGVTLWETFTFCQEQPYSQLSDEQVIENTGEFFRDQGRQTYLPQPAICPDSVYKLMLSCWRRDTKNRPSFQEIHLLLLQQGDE

[5] = target: T4, Discoidin domain-containing receptor 2 (Homo sapiens) (UniProt Q16832); assay: Inhibition of DDR2 (unknown origin) at 100 uM after 1 hr by time resolved fluorescence method
T4 sequence (whole entry): T3 sequence (Q16832 whole entry)

[6] = target: T2, Epithelial discoidin domain-containing receptor 1; assay: Inhibition of DDR1 (unknown origin) after 1 hr by time resolved fluorescence method
[7] = Volume of distribution at steady state in Balb/C mouse at 1 mg/kg, iv and 5 mg/kg, po; type: ADME, organism-based; conditions: in vivo, read-out: Vdss
[8] = target: T1, Mast/stem cell growth factor receptor Kit; assay: Inhibition of c-Kit (unknown origin) using biotinylated HER2 peptide as substrate at 3 uM by time resolved fluorescence method
[9] = Oral bioavailability in Balb/C mouse at 5 mg/kg; type: ADME, organism-based; conditions: in vivo
[10] = Half life in Balb/C mouse at 1 mg/kg, iv and 5 mg/kg, po; type: ADME, organism-based; conditions: in vivo
[11] = Clearance in Balb/C mouse at 1 mg/kg, iv and 5 mg/kg, po; type: ADME, organism-based; conditions: in vivo
[12] = target: T4, Discoidin domain-containing receptor 2 (Homo sapiens); assay: Inhibition of collagen I-induced DDR2 (unknown origin) phosphorylation expressed in HEK293 cells at 0.1 to 1 uM after 16 hrs by Western blotting; type: cell-based
Method in brief: (§1)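 HEK293 cells stably transfected with either wild-type DDR2 or the I638F mutant, giving DDR2 overexpression. Cells were left unstimulated or stimulated with collagen I and treated with compound. DDR2 tyrosine phosphorylation (pY) was read out by immunoblot.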

[13] = test system: T5, Discoidin domain-containing receptor 2 (Homo sapiens), Q16832 [I638F]; assay: Inhibition of collagen I-induced DDR2 I638F mutant (unknown origin) phosphorylation expressed in HEK293 cells at 0.1 to 1 uM after 16 hrs by Western blotting; type: cell-based; method in brief: as §1
T5 sequence (whole entry): T3 sequence (Q16832 whole entry) with I638F

[14] = Antiproliferative activity against human NCI-H2286 cells expressing DDR2 mutant after 72 hrs by alamar blue assay; type: functional, cell-based; conditions: NCI-H2286, 72 h
[15] = target: Proto-oncogene tyrosine-protein kinase Src (Homo sapiens) (UniProt P12931); assay: Inhibition of c-Src (unknown origin) using biotinylated HER2 peptide as substrate at 3 uM by time resolved fluorescence method
[16] = Antiproliferative activity against human HCC366 cells expressing DDR2 mutant after 72 hrs by alamar blue assay; type: functional, cell-based; conditions: HCC366, 72 h
[17] = target: T3, Discoidin domain-containing receptor 2; assay: Inhibition of collagen I-induced DDR2 (unknown origin) phosphorylation expressed in HEK293 cells after 16 hrs by mesoscale discovery assay; type: cell-based
Method in brief: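 HEK293 cells stably transfected to overexpress DDR2 (wild type or I638F mutant lines were generated), then stimulated with collagen I. Tyrosine-phosphorylated DDR2 was measured by MesoScale Discovery immunoassay and an EC50 was derived from the concentration–response.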

[18] = target: Proto-oncogene tyrosine-protein kinase Src (Homo sapiens) (UniProt P12931); assay: Inhibition of c-Src (unknown origin) using biotinylated HER2 peptide as substrate at 100 uM by time resolved fluorescence method
[19] = target: T1, Mast/stem cell growth factor receptor Kit; conditions: 0.003 uM
[20] = target: T2, Epithelial discoidin domain-containing receptor 1; assay: Inhibition of DDR1 (unknown origin) at 0.005 uM after 1 hr by time resolved fluorescence method
[21] = target: T1, Mast/stem cell growth factor receptor Kit; assay: Inhibition of c-Kit (unknown origin) using biotinylated HER2 peptide as substrate at 10 uM by time resolved fluorescence method

- Vd [7]: 0.42 L/kg
- inhibition [15]: 40%
- IC50 [2]: 0.019 µM
- inhibition [3]: 54%
- inhibition [12]: Active
- bioavailability [9]: 62%
- inhibition [13]: Active
- half-life [10]: 0.83 h
- IC50 [4]: 0.0033 µM
- EC50 [17]: 0.0087 µM
- clearance [11]: 0.459 L/h/kg
SMILES: Cc1ccc(CNC(=O)Nc2cccc(F)c2)cc1NC(=O)c1cnc2ccccn12
- IC50 [14]: > 10 µM
- IC50 [16]: > 10 µM

- IC50 [6]: 0.15 µM
- IC50 [2]: 0.18 µM
- inhibition [18]: 63%
- IC50 [4]: 0.28 µM
SMILES: O=C(NCc1cccc(NC(=O)c2cnc3ccccn23)c1)Nc1ccccc1

- inhibition [1]: 54%
- IC50 [2]: 0.0098 µM
- IC50 [4]: 0.0082 µM
SMILES: Cc1ccc(CNC(=O)Nc2ccccc2)cc1NC(=O)c1cnc2ccccn12

- IC50 [6]: 1.5 µM
- inhibition [21]: 47%
- IC50 [4]: 1.3 µM
SMILES: Cc1ccc([C@@H](C)NC(=O)Nc2ccccc2)cc1NC(=O)c1cnc2ccccn12

Second part, the compound before the results:

SMILES: Cc1ccc([C@H](C)NC(=O)Nc2cccc(F)c2)cc1NC(=O)c1cnc2ccccn12
- inhibition [1]: 22%
- IC50 [2]: 0.14 µM
- inhibition [3]: 54%
- IC50 [4]: 0.0045 µM

SMILES: O=C(NCc1cccnc1)Nc1ccccc1Cl
- inhibition [5]: 32%
- IC50 [6]: > 100 µM

SMILES: Cc1ccc([C@H](C)NC(=O)c2cccc(C(F)(F)F)c2)cc1NC(=O)c1cnc2ccccn12
- Vd [7]: 0.31 L/kg
- inhibition [1]: 48%
- inhibition [8]: 49%
- inhibition [3]: 44%
- bioavailability [9]: 55%
- half-life [10]: 1.4 h
- IC50 [4]: 0.0058 µM
- clearance [11]: 0.179 L/h/kg

SMILES: CN1CCN(CCOc2cc(OC3CCOCC3)c3c(Nc4c(Cl)ccc5c4OCO5)ncnc3c2)CC1
- inhibition [12]: Active
- inhibition [13]: Active

SMILES: Cc1cn(-c2cc(NC(=O)c3ccc(C)c(Nc4nccc(-c5cccnc5)n4)c3)cc(C(F)(F)F)c2)cn1 [NILOTINIB]
- IC50 [14]: 1.8 µM
- inhibition [12]: Active
- inhibition [13]: Active

SMILES: Cc1nc(Nc2ncc(C(=O)Nc3c(C)cccc3Cl)s2)cc(N2CCN(CCO)CC2)n1 [DASATINIB]
- IC50 [14]: 0.032 µM
- inhibition [19]: 90%
- inhibition [3]: 40%
- IC50 [16]: 0.029 µM

SMILES: Cc1ccc([C@H](C)Nc2nc3cc(F)ccc3o2)cc1NC(=O)c1cnc2ccccn12
- Vd [7]: 1.9 L/kg
- inhibition [1]: 52%
- inhibition [20]: 59%
- IC50 [2]: 0.16 µM
- bioavailability [9]: 97%
- half-life [10]: 1.8 h
- IC50 [4]: 0.0061 µM
- clearance [11]: 0.996 L/h/kg

SMILES: Cc1ccc([C@H](C)NC(=O)Nc2ccccc2)cc1NC(=O)c1cnc2ccccn12
- inhibition [1]: 4%
- IC50 [6]: 0.006 µM
- IC50 [2]: 0.31 µM
- IC50 [4]: 0.0081 µM
